Converted amounts (≈) assume the structure as drawn. Blank lines part the entries; values can stand above or below the compound they belong to. The source made the active and inactive calls. No cut-off for these calls is given here.
How the values were obtained:
[1] = target: Potassium voltage-gated channel subfamily A member 5 (Homo sapiens, UniProt P22460); experiment: Inhibition of human Kv1.5 ion channel after 3 mins by high-throughput planar patch clamp assay
Method in brief: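 Electrophysiology run on IonWorks high-throughput planar patch clamp, following a previously published method. IC50 values come from concentration-response testing of compounds retested for LC/MS purity.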

[2] = Intrinsic clearance in human liver microsomes at 50 uM up to 45 mins; format: ADME, Microsome; details: read-out: CLH
[3] = Aqueous solubility of the compound at pH 7.4 after 24 hrs; format: physicochemical; details: aqueous medium
[4] = Apparent permeability from apical to basolateral side of human Caco2 cells; format: ADME, cell-based; details: Caco-2
[5] = Fraction unbound in human plasma; format: ADME, cell-free
[6] = Oral bioavailability in rat; format: ADME, organism-based; details: in vivo
[7] = target: Cytochrome P450 2D6 (Homo sapiens, UniProt P10635); experiment: Inhibition of human recombinant CYP2D6 expressed in Escherichia coli; format: ADME
[8] = Volume of distribution at steady state in iv dosed rat; format: ADME, organism-based; details: in vivo, read-out: Vdss
[9] = Clearance in iv dosed rat; format: ADME, organism-based; details: in vivo
[10] = Octanol-water distribution coefficient, log D of the compound at pH 7.4 by shake-flask method; format: physicochemical
[11] = target: Cytochrome P450 3A4 (Homo sapiens, UniProt P08684); experiment: Inhibition of human recombinant CYP3A4 expressed in Escherichia coli; format: ADME
[12] = target: Voltage-gated inwardly rectifying potassium channel KCNH2 (Homo sapiens, UniProt Q12809); experiment: Inhibition of human ERG expressed in CHOK1 cells; format: cell-based, CHO-K1
[13] = Dissociation constant, pKa of the compound; format: physicochemical
[14] = Half life in iv dosed rat; format: ADME, organism-based; details: in vivo
[15] = Intrinsic clearance in human hepatocytes assessed per million cells; format: ADME, cell-based, Hepatocyte; details: read-out: CLH

Cytochrome P450 2D6, sequence (P10635 whole entry): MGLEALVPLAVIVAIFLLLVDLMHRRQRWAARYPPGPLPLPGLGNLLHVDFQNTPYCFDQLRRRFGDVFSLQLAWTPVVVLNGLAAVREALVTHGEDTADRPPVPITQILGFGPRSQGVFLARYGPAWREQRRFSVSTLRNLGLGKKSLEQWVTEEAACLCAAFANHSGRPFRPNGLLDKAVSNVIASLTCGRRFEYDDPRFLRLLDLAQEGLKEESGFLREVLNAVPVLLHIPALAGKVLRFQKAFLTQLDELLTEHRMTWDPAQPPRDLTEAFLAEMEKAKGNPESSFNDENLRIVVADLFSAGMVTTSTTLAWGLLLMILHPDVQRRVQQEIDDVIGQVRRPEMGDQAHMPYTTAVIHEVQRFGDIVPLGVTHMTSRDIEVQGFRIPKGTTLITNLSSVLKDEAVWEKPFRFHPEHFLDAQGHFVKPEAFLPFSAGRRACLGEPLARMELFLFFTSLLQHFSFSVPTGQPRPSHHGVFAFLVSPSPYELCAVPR
Voltage-gated inwardly rectifying potassium channel KCNH2, sequence (Q12809 whole entry): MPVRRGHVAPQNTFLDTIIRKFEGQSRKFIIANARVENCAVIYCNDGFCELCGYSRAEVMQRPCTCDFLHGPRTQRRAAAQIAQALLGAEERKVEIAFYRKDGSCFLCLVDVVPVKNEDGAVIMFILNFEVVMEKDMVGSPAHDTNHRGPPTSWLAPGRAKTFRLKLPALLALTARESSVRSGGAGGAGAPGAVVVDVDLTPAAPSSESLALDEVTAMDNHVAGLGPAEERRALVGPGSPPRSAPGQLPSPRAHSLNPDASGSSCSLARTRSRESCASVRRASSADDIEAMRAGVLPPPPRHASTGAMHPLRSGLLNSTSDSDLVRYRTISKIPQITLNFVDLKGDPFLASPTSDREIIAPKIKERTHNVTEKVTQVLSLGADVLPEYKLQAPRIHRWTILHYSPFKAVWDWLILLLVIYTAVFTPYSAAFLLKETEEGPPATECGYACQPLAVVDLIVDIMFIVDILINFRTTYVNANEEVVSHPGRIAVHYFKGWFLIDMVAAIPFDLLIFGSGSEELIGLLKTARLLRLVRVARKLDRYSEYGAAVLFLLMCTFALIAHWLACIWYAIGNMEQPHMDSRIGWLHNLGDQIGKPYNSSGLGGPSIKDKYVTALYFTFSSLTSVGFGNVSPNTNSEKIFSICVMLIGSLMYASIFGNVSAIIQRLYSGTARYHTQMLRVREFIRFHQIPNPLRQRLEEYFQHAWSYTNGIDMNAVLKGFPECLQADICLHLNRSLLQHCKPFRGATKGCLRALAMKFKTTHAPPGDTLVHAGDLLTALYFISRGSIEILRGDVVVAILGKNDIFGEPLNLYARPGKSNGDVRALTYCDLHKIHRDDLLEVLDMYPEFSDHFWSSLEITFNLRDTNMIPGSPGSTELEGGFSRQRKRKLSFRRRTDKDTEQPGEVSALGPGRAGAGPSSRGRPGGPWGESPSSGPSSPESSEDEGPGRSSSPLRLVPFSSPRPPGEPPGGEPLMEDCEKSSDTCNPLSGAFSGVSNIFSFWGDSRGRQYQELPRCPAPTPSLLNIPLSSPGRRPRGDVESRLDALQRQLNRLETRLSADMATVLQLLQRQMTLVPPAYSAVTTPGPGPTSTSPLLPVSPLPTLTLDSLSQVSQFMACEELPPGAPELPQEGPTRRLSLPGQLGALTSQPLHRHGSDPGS
Cytochrome P450 3A4, sequence (P08684 whole entry): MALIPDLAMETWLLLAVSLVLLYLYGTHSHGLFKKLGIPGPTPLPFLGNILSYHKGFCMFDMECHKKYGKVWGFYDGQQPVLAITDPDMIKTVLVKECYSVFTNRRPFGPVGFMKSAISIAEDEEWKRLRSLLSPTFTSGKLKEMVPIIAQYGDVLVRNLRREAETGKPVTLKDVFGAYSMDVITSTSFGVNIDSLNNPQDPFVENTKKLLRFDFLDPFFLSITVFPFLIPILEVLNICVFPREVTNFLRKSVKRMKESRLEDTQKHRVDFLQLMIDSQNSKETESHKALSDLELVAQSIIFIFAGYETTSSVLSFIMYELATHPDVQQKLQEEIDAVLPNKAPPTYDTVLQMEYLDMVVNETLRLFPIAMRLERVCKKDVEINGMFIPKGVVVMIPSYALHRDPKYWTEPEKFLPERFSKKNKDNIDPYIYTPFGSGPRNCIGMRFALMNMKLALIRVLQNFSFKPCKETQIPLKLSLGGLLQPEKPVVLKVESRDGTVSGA
Potassium voltage-gated channel subfamily A member 5, sequence (P22460 whole entry): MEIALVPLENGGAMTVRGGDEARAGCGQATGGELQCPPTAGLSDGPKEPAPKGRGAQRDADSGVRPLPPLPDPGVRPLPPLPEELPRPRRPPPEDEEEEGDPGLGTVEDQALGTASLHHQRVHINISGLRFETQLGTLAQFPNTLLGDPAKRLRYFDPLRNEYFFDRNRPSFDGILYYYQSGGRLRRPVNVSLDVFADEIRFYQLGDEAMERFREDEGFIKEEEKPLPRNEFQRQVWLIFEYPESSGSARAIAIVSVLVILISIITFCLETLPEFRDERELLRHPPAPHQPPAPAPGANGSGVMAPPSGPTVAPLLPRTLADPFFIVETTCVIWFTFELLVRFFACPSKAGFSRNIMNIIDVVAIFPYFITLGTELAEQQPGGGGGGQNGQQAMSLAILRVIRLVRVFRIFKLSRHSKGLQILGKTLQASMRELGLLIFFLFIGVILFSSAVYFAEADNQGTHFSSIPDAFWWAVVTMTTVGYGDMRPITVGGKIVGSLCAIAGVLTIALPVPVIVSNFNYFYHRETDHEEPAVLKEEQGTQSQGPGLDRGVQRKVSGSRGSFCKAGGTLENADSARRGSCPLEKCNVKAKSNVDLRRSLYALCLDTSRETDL

Compound: O[C@@H](c1ccccc1)[C@H](c1ccccc1)N1CCCC1
inhibition [1]: inactive

inhibition [1]: inactive
Compound: c1ccc(C2NCCOC2c2ccccc2)cc1 (centres undefined)

Compound: NC(c1ccccc1)C(O)c1ccccc1 (centres undefined)
inhibition [1]: inactive

inhibition [1]: inactive
Compound: CC(=O)NC(c1ccccc1)C(O)c1ccccc1 (centres undefined)

Compound: O[C@@H](c1ccccc1)[C@@H](c1ccccc1)N1CCCCC1
inhibition [1]: inactive

microsomal CLint at 50 µM [2]: 21.6 µL/min/mg
solubility at 24 h [3]: 100 µM (≈ 32 µg/mL)
Papp A→B [4]: 13.3 ×10⁻⁶ cm/s
fraction unbound [5]: 0.17
bioavailability [6]: 48.9%
IC50 [7]: 316 nM
Vd [8]: 6.4 L/kg
clearance [9]: 10.8 mL/min/kg
logD [10]: 3.3
IC50 [11]: 12.6 µM
pKa [13]: 10.5
half-life [14]: 426 min
hepatocyte CLint [15]: < 4 µL/min/1e6 cells
IC50 [1]: 300 nM
Compound: c1ccc([C@@H]([C@H](c2ccccc2)N2CCCC2)N2CCCC2)cc1
IC50 [12]: 31.6 µM

Compound: CCCOc1ccc(C(O)C(c2ccccc2)N2CCCC2)cc1 (centres undefined)
inhibition [1]: inactive

Compound: OC(c1ccccc1)C(NC1CCCCC1)c1ccccc1 (centres undefined)
inhibition [1]: inactive

Compound: O[C@@H](c1ccccc1)[C@H](c1ccccc1)N1CCOCC1
inhibition [1]: inactive

Compound: c1ccc([C@H]([C@@H](c2ccccc2)N2CCCCC2)N2CCCCC2)cc1
microsomal CLint at 50 µM [2]: 14.1 µL/min/mg
solubility at 24 h [3]: 95 µM (≈ 33.1 µg/mL)
Papp A→B [4]: 10.3 ×10⁻⁶ cm/s
fraction unbound [5]: 0.065
bioavailability [6]: 103%
IC50 [7]: 126 nM
Vd [8]: 16.4 L/kg
clearance [9]: 13.1 mL/min/kg
logD [10]: 4
IC50 [11]: 20 µM
IC50 [12]: 25.1 µM
pKa [13]: 11
half-life [14]: 906 min
hepatocyte CLint [15]: < 4 µL/min/1e6 cells
IC50 [1]: 200 nM

microsomal CLint at 50 µM [2]: 12 µL/min/mg
solubility at 24 h [3]: 92 µM (≈ 29.5 µg/mL)
Papp A→B [4]: 14 ×10⁻⁶ cm/s
fraction unbound [5]: 0.17
bioavailability [6]: 15.6%
IC50 [7]: 200 nM
Vd [8]: 7.9 L/kg
clearance [9]: 91.8 mL/min/kg
logD [10]: 3.2
IC50 [11]: 12.6 µM
pKa [13]: 10.4
half-life [14]: 60 min
hepatocyte CLint [15]: < 4 µL/min/1e6 cells
IC50 [1]: 600 nM
Compound: c1ccc([C@H]([C@@H](c2ccccc2)N2CCCC2)N2CCCC2)cc1
IC50 [12]: 31.6 µM

inhibition [1]: inactive
Compound: OC(c1ccccc1)C(c1ccccc1)N1CCNCC1 (centres undefined)

Compound: CC(C)[C@@H]1CC[C@@H](C)C[C@@H]1P(=O)(c1ccccc1)c1ccccc1
logD [10]: 6

Compound: c1ccc([C@@H]([C@H](c2ccccc2)N2CCCCC2)N2CCCCC2)cc1
microsomal CLint at 50 µM [2]: 17.6 µL/min/mg
solubility at 24 h [3]: 81 µM (≈ 28.2 µg/mL)
Papp A→B [4]: 10.2 ×10⁻⁶ cm/s
fraction unbound [5]: 0.099
bioavailability [6]: 26.6%
IC50 [7]: 316 nM
logD [10]: 4.1
IC50 [11]: 15.8 µM
IC50 [12]: 31.6 µM
pKa [13]: 11.4
hepatocyte CLint [15]: < 4 µL/min/1e6 cells
IC50 [1]: 200 nM

inhibition [1]: inactive
Compound: O=C(Cc1ccccc1)N[C@@H](c1ccccc1)[C@@H](O)c1ccccc1

Compound: CN(C)[C@@H](c1ccccc1)[C@@H](O)c1ccccc1
inhibition [1]: inactive

Reference: ChEMBL document CHEMBL2150928, “Symmetric kv1.5 blockers discovered by focused screening” (ACS Med Chem Lett, 2012)
